Measured values: ChEMBL document CHEMBL3861974, “Discovery of a Selective Aurora A Kinase Inhibitor by Virtual Screening” (J Med Chem, 2016)
Calls of active or inactive are those of the source. The calls are words filed in the database; no cut-off is given here.

Tests used:
Homo sapiens = species on record: Homo sapiens; assay: Selectivity index, ratio of IC50 for Aurora-B/INCENP (unknown origin) to IC50 for His-tagged human Aurora A kinase ([…] residues) expressed in Escherichia coli BL21 (DE3) Rosetta cells
Aurora kinase A [1] = target: T1, Aurora kinase A (Homo sapiens, UniProt O14965); assay: Binding affinity to human Aurora A kinase expressed in Escherichia coli BL21 cells incubated for 1 hr by active site directed binding competition assay
T1 sequence (O14965 whole entry): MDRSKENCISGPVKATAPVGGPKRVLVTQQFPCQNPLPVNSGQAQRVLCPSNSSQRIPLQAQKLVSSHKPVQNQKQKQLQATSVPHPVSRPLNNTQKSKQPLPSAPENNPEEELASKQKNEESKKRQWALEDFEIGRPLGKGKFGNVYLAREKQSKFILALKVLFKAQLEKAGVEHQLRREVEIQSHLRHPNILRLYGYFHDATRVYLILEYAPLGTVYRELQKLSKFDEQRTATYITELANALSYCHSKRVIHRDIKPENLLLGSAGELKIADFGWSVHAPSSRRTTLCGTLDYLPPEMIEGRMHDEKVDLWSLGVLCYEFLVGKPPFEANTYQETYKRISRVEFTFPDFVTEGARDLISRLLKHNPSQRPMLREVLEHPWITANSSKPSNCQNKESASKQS
How it was run: (§1)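 Kinome scan of 456 kinases using an active-site-directed binding competition assay, followed by determination of binding affinities (Kd). Aurora B in this scan was free enzyme without INCENP.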

Aurora kinase C = target: T2, Aurora kinase C (Homo sapiens, UniProt Q9UQB9); assay: Binding affinity to human Aurora C kinase expressed in Escherichia coli BL21 cells incubated for 1 hr by active site directed binding competition assay; how it was run: as §1
T2 sequence (Q9UQB9 whole entry): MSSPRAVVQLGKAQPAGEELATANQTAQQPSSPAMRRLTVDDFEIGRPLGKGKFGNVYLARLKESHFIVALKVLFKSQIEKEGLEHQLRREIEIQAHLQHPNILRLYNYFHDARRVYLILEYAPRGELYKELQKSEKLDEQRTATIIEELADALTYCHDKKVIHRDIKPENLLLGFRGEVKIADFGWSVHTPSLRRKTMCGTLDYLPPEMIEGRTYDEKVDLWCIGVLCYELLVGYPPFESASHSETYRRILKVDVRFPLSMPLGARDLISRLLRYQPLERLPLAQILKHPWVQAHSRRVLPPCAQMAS

[2] = target: T3, Mitogen-activated protein kinase kinase kinase 19 (Homo sapiens, UniProt Q56UN5); assay: Binding affinity to human YSK4 expressed in Escherichia coli BL21 cells incubated for 1 hr by active site directed binding competition assay; how it was run: as §1
T3 sequence (Q56UN5 whole entry): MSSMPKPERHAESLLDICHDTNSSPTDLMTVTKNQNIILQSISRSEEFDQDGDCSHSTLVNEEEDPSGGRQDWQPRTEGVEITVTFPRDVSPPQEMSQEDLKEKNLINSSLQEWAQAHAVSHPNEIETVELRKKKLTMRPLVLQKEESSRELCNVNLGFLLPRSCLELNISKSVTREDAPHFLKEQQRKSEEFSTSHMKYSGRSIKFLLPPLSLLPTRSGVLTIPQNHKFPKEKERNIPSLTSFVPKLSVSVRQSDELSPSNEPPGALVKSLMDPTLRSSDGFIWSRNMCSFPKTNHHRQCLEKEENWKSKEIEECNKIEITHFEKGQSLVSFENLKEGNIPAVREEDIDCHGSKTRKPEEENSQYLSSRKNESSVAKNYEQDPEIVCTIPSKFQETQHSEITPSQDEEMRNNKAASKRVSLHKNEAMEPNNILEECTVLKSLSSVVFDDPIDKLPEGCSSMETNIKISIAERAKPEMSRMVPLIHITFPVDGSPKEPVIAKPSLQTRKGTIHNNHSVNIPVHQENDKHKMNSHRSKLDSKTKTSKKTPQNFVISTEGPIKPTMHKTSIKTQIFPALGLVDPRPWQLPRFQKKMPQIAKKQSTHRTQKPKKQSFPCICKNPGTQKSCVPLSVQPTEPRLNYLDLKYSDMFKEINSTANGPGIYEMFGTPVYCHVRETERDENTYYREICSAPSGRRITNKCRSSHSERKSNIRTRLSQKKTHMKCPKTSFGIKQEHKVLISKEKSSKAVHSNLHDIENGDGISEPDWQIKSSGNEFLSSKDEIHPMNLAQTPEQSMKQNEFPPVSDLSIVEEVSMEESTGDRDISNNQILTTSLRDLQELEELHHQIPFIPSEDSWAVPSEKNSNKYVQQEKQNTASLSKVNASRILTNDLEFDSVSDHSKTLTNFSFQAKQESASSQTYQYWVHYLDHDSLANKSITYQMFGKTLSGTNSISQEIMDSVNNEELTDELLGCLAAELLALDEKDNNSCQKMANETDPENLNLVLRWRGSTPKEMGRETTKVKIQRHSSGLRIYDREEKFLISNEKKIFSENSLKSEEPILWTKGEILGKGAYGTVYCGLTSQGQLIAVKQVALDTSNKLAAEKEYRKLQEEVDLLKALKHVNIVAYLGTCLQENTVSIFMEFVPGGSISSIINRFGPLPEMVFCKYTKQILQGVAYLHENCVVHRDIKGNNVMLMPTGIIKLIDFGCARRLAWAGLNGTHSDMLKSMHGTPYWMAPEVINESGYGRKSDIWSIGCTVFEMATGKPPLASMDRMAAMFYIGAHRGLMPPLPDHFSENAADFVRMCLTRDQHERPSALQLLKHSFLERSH

Aurora kinase A [3] = target: T1, Aurora kinase A; assay: Inhibition of His-tagged human Aurora A kinase ([…] residues) expressed in Escherichia coli BL21 (DE3) Rosetta cells using biotinylated STK2 substrate incubated for 30 mins in presence of 2 uM TPX2 by HTRF assay
How it was run: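 Biochemical kinase inhibition was read by HTRF with 20 µM ATP. Aurora B was assayed as its complex with the activator INCENP. For Aurora A, IC50 curves were recorded at different TPX2 concentrations.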

Aurora kinase B [4] = target: T4, Aurora kinase B (Homo sapiens, UniProt Q96GD4); assay: Inhibition of Aurora B kinase in human HeLa Kyoto cells assessed as induction of accumulation of cells at 8N DNA contant incubated for 48 hrs at 10 uM by flow cytometry; type: cell-based
T4 sequence (Q96GD4 whole entry): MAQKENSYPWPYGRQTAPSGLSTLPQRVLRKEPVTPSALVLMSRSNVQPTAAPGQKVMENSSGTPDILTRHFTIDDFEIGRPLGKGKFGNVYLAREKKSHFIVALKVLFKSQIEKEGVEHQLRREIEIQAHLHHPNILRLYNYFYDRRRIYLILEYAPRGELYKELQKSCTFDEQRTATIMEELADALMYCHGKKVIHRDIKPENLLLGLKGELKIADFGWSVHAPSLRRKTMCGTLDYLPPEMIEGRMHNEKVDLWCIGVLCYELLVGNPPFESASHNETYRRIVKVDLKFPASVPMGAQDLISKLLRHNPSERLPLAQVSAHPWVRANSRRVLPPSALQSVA
How it was run: (§2)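 Cells were treated for 48 h, stained with propidium iodide, and DNA content was analysed by flow cytometry. Cells with 8N and 16N DNA content were scored as a readout of defective cytokinesis.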

Aurora kinase B [5] = target: T4, Aurora kinase B; assay: Inhibition of Aurora B kinase in human HeLa Kyoto cells assessed as induction of accumulation of cells at 16N DNA contant incubated for 48 hrs at 10 uM by flow cytometry; type: cell-based; how it was run: as §2
[6] = Glutathione reactivity at 30 uM assessed as retention time for GSH adduct formation after 24 hrs in presence of 5 mM GSH, pH 7.4 buffer at 37 degC by LC-MS method
How it was run: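 Test compound at 30 µM was incubated with 5 mM GSH in H2O/CH3CN (4:1) at 37 °C and followed by LC-MS over 24 h. The GSH adduct was identified by MS. Parent was quantified by integrating its 310 nm absorption peak against 9-methylcarbazole as internal control. Values are the average of two independent experiments.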

Kd (Aurora kinase A [1]): 5 nM | Kd (Aurora kinase C): 10.8 nM | Kd [2]: 2900 nM | IC50 (Aurora kinase A [3]): 1400 nM | inhibition (Aurora kinase B [4]): Active | inhibition (Aurora kinase B [5]): Active
Compound: CCc1ccc(/N=C2\S/C(=C\c3ccnc(Nc4ccc(C(=O)O)cn4)c3)C(=O)N2C)cc1
Ratio IC50 (Homo sapiens): 75 | Retention time [6]: 1.29 min
